The results in this text go back to ChEMBL document CHEMBL1773010, “Cytotoxic and apoptosis-inducing activities of limonoids from the seeds of Azadirachta indica (neem)” (J Nat Prod, 2011).

The term IC50 denotes the concentration at which inhibition is half-maximal.

Common to all, as to type: functional, cell-based
The nature of experiment [1]: Cytotoxicity against human CRL1579 cells assessed as cell viability after 48 hrs by MTT assay. The essentials: (§1)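 Cells seeded at 3 × 10^3 per well and exposed to compounds from 1 × 10^-4 to 1 × 10^-6 M for 48 h. MTT was then added for 3 h, formazan dissolved in 0.04 M HCl in 2-propanol, and absorbance read at 570 nm against 630 nm. IC50 is the concentration giving 50% growth inhibition, from triplicate assays.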
For orientation: Tetrazolium assays rely on reduction of a dye to a coloured formazan, in cell work by metabolically active cells.

Experiment [2] has as its system SK-BR-3. In words: Cytotoxicity against human SK-BR-3 cells assessed as cell viability after 48 hrs by MTT assay. As to conditions: SK-BR-3, 48 h. A digest of the protocol: as §1
Experiment [3] concerns A549. In words: Cytotoxicity against human A549 cells assessed as cell viability after 48 hrs by MTT assay. As to conditions: A549, 48 h. A digest of the protocol:
as §1

Experiment [4] in a line: Cytotoxicity against human AZ-521 cells assessed as cell viability after 48 hrs by MTT assay. The conditions noted are these: AZ-521, 48 h. The essentials: as §1
For experiment [5], the system named is HL-60. In words: Cytotoxicity against human HL60 cells assessed as cell viability after 48 hrs by MTT assay. As to conditions: HL-60, 48 h. A digest of the protocol: as §1

Each structure is given as a SMILES string.

In the case of `CC(=O)O[C@@H]1C[C@H]2C(C)(C)C(=O)C=C[C@]2(C)[C@H]2CC[C@@]3(C)C(c4ccoc4)=C(O)C(=O)[C@H]3[C@@]21C`, the IC50 in experiment [1], in experiment [2], in experiment [3], in experiment [4] and in experiment [5] was above 20 µM in each case.
For `CC(=O)O[C@@H]1C[C@H]2C(C)(C)C(=O)C=C[C@]2(C)[C@H]2CC[C@]3(C)C(=CC(=O)[C@@H]3c3ccoc3)[C@@]21C` [17-EPIAZADIRADIONE], the IC50 is above 20 µM in experiment [1]; above 20 µM in experiment [2]; above 20 µM in experiment [3]; above 20 µM in experiment [4]; 12.6 µM in experiment [5].
As to `CC(=O)O[C@@H]1C[C@H]2C(C)(C)C(=O)C=C[C@]2(C)[C@H]2CC[C@]3(C)C(=CC(=O)[C@H]3C3=CCOC3=O)[C@@]21C` [AZADIRADIONOLIDE], the IC50 in experiment [1] is above 20 µM; in experiment [2], 11.5 µM; in experiment [3], above 20 µM; in experiment [4] it was above 20 µM; in experiment [5] it was above 20 µM.
Turning to `CC(=O)O[C@@H]1C[C@H]2C(C)(C)C(=O)C=C[C@]2(C)[C@H]2CC[C@@]3(C)OC(=O)C=C3[C@@]21C`, the IC50 in experiment [1], in experiment [2], in experiment [3], in experiment [4] and in experiment [5] was above 20 µM throughout.
Turning to `CC(=O)O[C@@H]1C[C@H]2C(C)(C)C(=O)C=C[C@]2(C)[C@H]2CC[C@@]3(C)CC(=O)C=C3[C@@]21C` [DESFURANOAZADIRADIONE], the IC50 in experiment [1] is above 20 µM; in experiment [2], above 20 µM; in experiment [3] it was above 20 µM; in experiment [4], above 20 µM; in experiment [5], 19.8 µM.
On to `C/C=C(/C)C(=O)O[C@H]1C[C@@H](O)[C@@]2(C)CO[C@H]3[C@H]4O[C@@H]5C[C@@H](c6ccoc6)C(C)=C5[C@@]4(C)[C@H](CC(=O)OC)[C@]1(C)[C@@H]32`, for which the IC50 in experiment [1], in experiment [2], in experiment [3], in experiment [4] and in experiment [5] was above 20 µM in each case.
As for `CCC(C)C(=O)O[C@H]1C[C@@H](OC(C)=O)[C@@]2(C(=O)OC)CO[C@H]3[C@@H](O)[C@@](C)([C@]45O[C@@]4(C)C4CC5O[C@@H]5C[C@@H](OC)C[C@]45O)[C@@H]4[C@@H](C(=O)OC)OC[C@@]14[C@@H]32` (some centres undefined), the IC50 in experiment [1], in experiment [2], in experiment [3], in experiment [4] and in experiment [5] was above 20 µM throughout.
For the molecule `CC=C(C)C(=O)O[C@H]1C[C@@H](OC(C)=O)[C@@]2(C(=O)OC)CO[C@H]3[C@H]4O[C@@H]5C6C[C@@H](O[C@@H]7OC=C[C@]67O)[C@]5(O)[C@@]4(C)[C@@H]4[C@@](OC)(C(=O)OC)OC[C@@]14[C@@H]32`, the IC50 in experiment [1], in experiment [2], in experiment [3], in experiment [4] and in experiment [5] was above 20 µM in each case.
On to `COC(=O)C[C@H]1[C@]2(C)C3=C(C)[C@H](c4ccoc4)C[C@H]3O[C@@H]2[C@H](OC(C)=O)[C@@H]2[C@]1(C)C(=O)C=C[C@@]2(C)O`, for which the IC50 in experiment [1], in experiment [2], in experiment [3], in experiment [4] and in experiment [5] was above 20 µM in each case.
For the molecule `CC(=O)O[C@@H]1C[C@H]2C(C)(C)C(=O)C=C[C@]2(C)[C@H]2CC[C@]3(C)C(=CC(=O)[C@H]3c3ccoc3)[C@@]21C` [AZADIRADIONE], the IC50 in experiment [1] is above 20 µM; in experiment [2], 15.9 µM; in experiment [3], above 20 µM; in experiment [4], above 20 µM; in experiment [5] it was 14.7 µM.
On to `CC1(C)C(=O)C=C[C@]2(C)[C@H]3CC[C@]4(C)C(=CC(=O)[C@H]4c4ccoc4)[C@]3(C)[C@H](O)C[C@@H]12` [NIMBOCINOL], for which the IC50 in experiment [1], in experiment [2], in experiment [3], in experiment [4] and in experiment [5] was above 20 µM each time.
On to `CC(=O)O[C@H]1C[C@@H](OC(C)=O)[C@@]2(C)CO[C@@H]3[C@@H](O)[C@@]4(C)C5=CC[C@@H](c6ccoc6)[C@]5(C)CC[C@@H]4[C@]1(C)[C@@H]32`, for which the IC50 in experiment [1] is above 20 µM; in experiment [2], above 20 µM; in experiment [3], above 20 µM; in experiment [4] it was 14.8 µM; in experiment [5], 15.3 µM.
Consider `C/C=C(/C)C(=O)O[C@H]1C[C@@H](OC(C)=O)[C@@]2(C)CO[C@H]3[C@H]4O[C@@H]5CC(=O)C(C)=C5[C@@]4(C)[C@H](CC(=O)OC)[C@]1(C)[C@@H]32`, for which the IC50 in experiment [1], in experiment [2], in experiment [3], in experiment [4] and in experiment [5] was above 20 µM each time.
Turning to `CC=C(C)C(=O)O[C@@H]1[C@@H]2OC[C@]3(C)[C@H](OC(C)=O)C[C@H](O)[C@](C)([C@H]4CC[C@@](C)([C@@H](C)[C@H]5COC(=O)C5)C[C@]14C)[C@@H]23`, the IC50 in experiment [1], in experiment [2], in experiment [3], in experiment [4] and in experiment [5] was above 20 µM in each case.
Consider `CC(=O)O[C@@H]1C[C@H]2C(C)(C)C(=O)C=C[C@]2(C)[C@H]2CC[C@@]3(C)[C@H](c4ccoc4)OC(=O)[C@H]4O[C@]43[C@@]21C` [GEDUNIN], for which the IC50 was above 20 µM in experiment [1]; 8.3 µM in experiment [2]; above 20 µM in experiment [3]; 16.9 µM in experiment [4]; 5.9 µM in experiment [5].
For `O=c1[nH]cc(F)c(=O)[nH]1` [FLUOROURACIL], the IC50 in experiment [1] is above 20 µM; in experiment [2], above 20 µM; in experiment [3], above 20 µM; in experiment [4], above 20 µM; in experiment [5], 9.1 µM.
`C/C=C(\C)C(=O)O[C@@H]1C[C@H](O)[C@]23CO[C@H](C(=O)OC)[C@H]2[C@](C)([C@]24O[C@@]2(C)[C@H]2C[C@@H]4O[C@@H]4OC=C[C@@]42O)[C@H](O)[C@@H]2OC[C@@]1(C(=O)OC)[C@H]23` [AZADIRACHTIN B]: the IC50 in experiment [1], in experiment [2], in experiment [3], in experiment [4] and in experiment [5] was above 20 µM throughout.
With `CC(=O)O[C@@H]1C[C@H]2C(C)(C)C(=O)C=C[C@]2(C)[C@H]2CC[C@@]3(C)[C@H](c4ccoc4)C(=O)[C@H]4O[C@]43[C@@]21C` [EPOXYAZADIRADIONE], the IC50 in experiment [1] is above 20 µM; in experiment [2] it was 12.3 µM; in experiment [3] it was above 20 µM; in experiment [4] it was above 20 µM; in experiment [5], 9.3 µM.
For `CC(=O)O[C@@H]1C[C@H]2C(C)(C)C(=O)C=C[C@]2(C)[C@H]2CC[C@]3(C)C(=CC[C@H]3[C@H]3COC(=O)C3)[C@@]21C`, the IC50 in experiment [1], in experiment [2], in experiment [3], in experiment [4] and in experiment [5] was above 20 µM throughout.
As for `COC(=O)C[C@H]1[C@]2(C)C3=C(C)[C@H](c4ccoc4)C[C@H]3O[C@@H]2[C@@H]2OC[C@]3(C)[C@H](OC(C)=O)C[C@H](OC(=O)/C=C/c4ccccc4)[C@@]1(C)[C@@H]23` [OHCHININ ACETATE], the IC50 in experiment [1] is above 20 µM; in experiment [2] it was above 20 µM; in experiment [3], above 20 µM; in experiment [4] it was above 20 µM; in experiment [5] it was 9.9 µM.
Regarding `CC(=O)O[C@@H]1C[C@H]2C(C)(C)C(=O)C=C[C@]2(C)[C@H]2CC[C@]3(C)C(=CC(=O)[C@@]3(O)c3ccoc3)[C@@]21C` [17-HYDROXYAZADIRADIONE], the IC50 in experiment [1] was above 20 µM; in experiment [2], above 20 µM; in experiment [3] it was above 20 µM; in experiment [4] it was above 20 µM; in experiment [5], 12.4 µM.
Turning to `COC(=O)C[C@H]1[C@]2(C)C3=C(C)[C@H](c4ccoc4)C[C@H]3O[C@@H]2[C@H](O)[C@@H]2[C@]1(C)C(=O)C=C[C@@]2(C)C(=O)OC` [DEACETYLNIMBIN], the IC50 is above 20 µM in experiment [1]; above 20 µM in experiment [2]; above 20 µM in experiment [3]; above 20 µM in experiment [4]; 11.6 µM in experiment [5].
Turning to `CC(=O)O[C@@H]1C[C@H]2C(C)(C)C(=O)C=C[C@]2(C)[C@H]2CC[C@]3(C)OC(=O)C=C3[C@@]21C`, the IC50 in experiment [1], in experiment [2], in experiment [3], in experiment [4] and in experiment [5] was above 20 µM throughout.
Take `CC1(C)C(=O)C=C[C@]2(C)[C@H]3CC[C@]4(C)C(=CC(=O)O[C@@]4(O)c4ccoc4)[C@]3(C)[C@H](O)C[C@@H]12`: the IC50 in experiment [1], in experiment [2], in experiment [3], in experiment [4] and in experiment [5] was above 20 µM throughout.
With `COC(=O)C[C@H]1[C@]2(C)C3=C(C)[C@H](c4ccoc4)C[C@H]3O[C@@H]2[C@H](OC(C)=O)[C@@H]2[C@]1(C)C(=O)C=C[C@@]2(C)C(=O)OC` [NIMBIN], the IC50 in experiment [1] is 15.9 µM; in experiment [2], above 20 µM; in experiment [3], above 20 µM; in experiment [4] it was above 20 µM.
